Source: PubChem (Broad Institute)
This is a sample that favours compounds with a hit; in the whole collection about 1.4% have one here.
GSK3A inh = blockers of GSK3A enzyme activity – biochemical, luminescence, cell-free homogeneous, HTS, primary screen; Glycogen synthase kinase-3 alpha (Homo sapiens), P49840; GSK-3 alpha kinase, ADP-Glo luminescence, 60 min; inhibition, % at 10 µM; hit rate 0.1% among 320,000; AID 2650, 2010;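 active = more than half of replicates show inhibition above 20%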;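 note: GST-tagged GSK-3 alpha with peptide substrate and 25 µM ATP; 0% = DMSO neutral wells and 100% = GW8510 positive control wells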
Target sequence (P49840 whole entry, looked up): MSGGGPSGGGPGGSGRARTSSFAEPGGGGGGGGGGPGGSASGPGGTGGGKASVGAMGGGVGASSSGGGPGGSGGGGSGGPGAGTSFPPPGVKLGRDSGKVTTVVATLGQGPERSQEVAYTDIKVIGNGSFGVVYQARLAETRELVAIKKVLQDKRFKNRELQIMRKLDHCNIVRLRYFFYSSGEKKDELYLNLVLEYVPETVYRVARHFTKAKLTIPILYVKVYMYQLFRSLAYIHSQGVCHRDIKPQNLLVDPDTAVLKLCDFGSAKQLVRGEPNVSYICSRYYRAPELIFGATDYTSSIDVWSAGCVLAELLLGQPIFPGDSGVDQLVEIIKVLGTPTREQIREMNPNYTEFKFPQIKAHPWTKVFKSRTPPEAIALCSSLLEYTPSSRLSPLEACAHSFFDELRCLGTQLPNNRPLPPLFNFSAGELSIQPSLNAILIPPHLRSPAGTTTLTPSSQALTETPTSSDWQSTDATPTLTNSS
GSK3beta inhib = human GSK3beta kinase inhibitors, primary screen, biochemical, cell-free homogeneous, HTS. hit rate 0.038% among 300,000. AID 2097, 2009. GST-GSK3beta kinase, ADP-Glo luminescence, 60 min; active compounds read low. activity score (negative = inhibition), % at 10 µM. Glycogen synthase kinase-3 beta (Homo sapiens), P49841;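 active = more than half of replicate wells score below -50%, meaning over 50% inhibition versus plate controls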;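 note: 0% = median DMSO wells and -100% = median GW8510 positive control wells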
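Assay system: GST-fused GSK3beta enzyme, cell-free / Medium: Tris pH 7.5 buffer with MgCl2, DTT, BSA, heparin / Also added: peptide substrate plus 25 µM ATP (final) / Compound: 10 µM single point / Timing: kinase reaction with compound 60 min at room temperature / Detection: ADP-Glo luminescence / Benchmarks: DMSO neutral wells and GW8510 at 20 µM as positive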
INS-1E GSIS act = GLuc luminescence reporter in INS-1E cells, primary screen for activators of glucose-dependent secretion of insulin; INS-1E GLuc reporter insulin secretion, 2-3 h; activation, % at 16.6 µM; hit rate 0.61% among 370,000; AID 743287, 2014;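 active = lowest replicate activation of at least 40%, so every replicate reaches that level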;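 note: 0% = median of neutral control wells and 100% = median of IBMX positive control wells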
Env fusion inh = inhibitors of HIV-1 Env-driven cell-cell fusion, primary screen, HeLa-JRFL effector, CEM21 target cells, luciferase | inhibition, % at 12.3 µM | hit rate 1.1% among 360,000 | AID 651610, 2012;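 active = mean replicate inhibition score of at least 50 and every replicate individually at or above 50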;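 note: 0% = plate neutral controls and 100% = maraviroc near 300 nM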
STK33 kinase inh = inhibitors of purified STK33 kinase, primary screen, biochemical, ADP-Glo luminescence, homogeneous, cell-free. Serine/threonine-protein kinase 33 (Homo sapiens), Q9BYT3. MBP phosphorylation. inhibition, % at 10 µM. hit rate 0.073% among 320,000. AID 2661, 2010;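 active = inhibition at or above 25%, using the most active replicate where run in duplicate; inactive = inhibition below 25%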
CDK5 inh = inhibitors of human CDK5/p35 kinase, primary screen, biochemical, single concentration; hit rate 0.01% among 330,000; AID 488839, 2010; Recombinant CDK5/p35, ADP-Glo luminescence, 60 min; inhibition, % at 10 µM; Cyclin-dependent kinase 5 (Homo sapiens) + Cyclin-dependent kinase 5 activator 1 (Homo …;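 active = highest replicate inhibition of at least 50% and at least 75% of replicates reaching 50%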;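 note: plate controls were DMSO neutral control for no effect and GW8510 at 10 µM for full effect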
An asterisk follows results filed as active; . = no result shown; [ ] = remark or other dose.

SMILES	GSK3A inh	GSK3beta inhib	INS-1E GSIS act	Env fusion inh	STK33 kinase inh	CDK5 inh
Cc1ccc(Cn2ncc3c(N4CCN(C)CC4)ncnc32)cc1	0	0	1	3	-1	-1
NS(=O)(=O)c1ccc(Sc2ccccn2)c([N+](=O)[O-])c1	-1	1	8	-3	-1	1
CCCCn1c(C(C)NC(=O)CCC)nc2ccccc21 (configuration not stated)	1	1	.	-69	1	1
C/C=C/c1ccc(C2[C@@H]3CN(C(=O)Nc4ccc(F)cc4)C[C@H]2N3)cc1 (some centres not stated)	.	.	-15	.	.	.
CC(C)NC(=O)Nc1ccc2c(c1)C(=O)N([C@@H](C)CO)C[C@@H](C)[C@H](CN(C)CC1CCCCC1)OCCCC[C@@H](C)O2	.	.	23	-5[16.7 µM]	.	.
C[C@@H](NC(=O)C[C@@H]1C[C@@H]2c3cc(NS(C)(=O)=O)ccc3O[C@@H]2[C@H](CO)O1)c1ccccc1	.	.	14	-2[16.7 µM]	.	.
Cc1cc(C)nc(Nc2n[nH]c(COc3ccc4ccccc4c3)n2)n1	0	-5	62*	-1	0	0
CCOc1ncccc1C(=O)OCC(=O)NCCc1ccc(S(N)(=O)=O)cc1	0	.	40*	9	-1	0
COc1ccc(NC(=O)c2c3c(nc4ccccc24)CCN(Cc2ccccc2)C3)c(OC)c1	0	1	11	2	1	2
C[C@H](CO)N1C[C@H](C)[C@H](CN(C)Cc2ccc(Oc3ccccc3)cc2)Oc2cc(-c3ccncc3)ccc2S1(=O)=O	.	.	-13	18[16.7 µM]	.	.
COc1cccc(-c2cccc(-c3nc(C(=O)N(C)C)cc4c3[C@H](CCO)N([S@@](=O)C(C)(C)C)C4)c2)c1	.	.	-1	10[16.7 µM]	.	.
CC(C)CC#Cc1cnc2c(c1)C(=O)N([C@H](C)CO)C[C@H](C)[C@@H](CN(C)C(=O)C1CCOCC1)O2	.	.	-1	-20[16.7 µM]	.	.
Cc1cc(N2CCCC2)ccc1NC(=O)COc1cccc(C(F)(F)F)c1	1	2	23	59*	2	-3
CCOC(=O)N(C)C[C@@H]1OCc2cn(nn2)CCCC(=O)N([C@H](C)CO)C[C@H]1C	.	.	13	57*	.	.
COc1ccccc1C(=O)NNC(=S)NC(=O)c1sc2ccccc2c1Cl	0	-2	-15	10	-1	0
CCC(=O)N1CC2(C1)CN(C(=O)NC1CCCC1)[C@@H](CO)c1c2c2ccc(OC)cc2n1C	.	.	3	.	.	.
CN(Cc1ccccc1)C(=S)NC(=O)c1ccc(-c2ccccc2)cc1	-5	0	40*	33	-1	-5
COc1ccc(-c2cc(C)no2)cc1S(=O)(=O)NCC(C)c1ccccc1 (configuration not stated)	0	2	-7	56*	0	-3
C/C=C1\COC(C(=O)NCc2ccccc2)(C(F)(F)F)C=C1C=C(C)C (configuration not stated)	0	2	112*	4	0	2
CCC(=O)Nc1ccc2c(c1)OC[C@H](C)N(C(=O)CC)C[C@H](C)[C@H](OC)CN(C)C2=O	.	.	4	.	.	.
O=C1CC(C(=O)N(c2ccccc2)C(C(=O)NC2CCCC2)c2ccncc2)CS1 (configuration not stated)	-1	-6	10	10	-1	1
Cc1ccc(S(=O)(=O)N[C@H]2C=C[C@@H](CC(=O)NCc3ccncn3)O[C@H]2CO)cc1	.	.	-3	-37[16.7 µM]	.	.
Nc1ncnc2c(C3OC(CO)C(O)C3O)scc12 (configuration not stated)	.	.	-18	109*	.	-1
CN1C(=O)c2cc(NC(=O)c3ccccc3Cl)ccc2OC[C@@H]2O[C@@H](CC(=O)NCC(F)(F)F)CC[C@@H]21	.	.	.	1[16.7 µM]	.	.
O=c1ccc(-c2ccc(S(=O)(=O)Nc3cccc([N+](=O)[O-])c3)s2)n[nH]1	0	4	77*	3	2	0
O=[N+]([O-])c1ccccc1Nc1c2ccccc2nc2ccccc12	-3	0	4	62*	-1	1
CC(C)NC(=O)Nc1ccc2c(c1)C(=O)N([C@@H](C)CO)C[C@@H](C)[C@@H](CN(C)Cc1ccc(C(F)(F)F)cc1)OCCCC[C@@H](C)O2	.	.	-17	70*[16.7 µM]	.	.
